The text below walks through data of ChEMBL document CHEMBL1629582, “Novel nucleotide human immunodeficiency virus reverse transcriptase inhibitor GS-9148 with a low nephrotoxic potential: characterization of renal transport and accumulation” (Antimicrob Agents Chemother, 2009).

The nature of series [1]: Cytotoxicity against CHO cells after 120 hrs by Cell-Titer Glo assay. The format is cell-based, Cricetulus griseus. To be noted: chinese hamster. The procedure, abridged:
(§1)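 CHO cells carrying hOAT1 or empty vector were seeded in parallel at 3 × 10³/well. After 24 h, serial drug dilutions were added in triplicate and incubated 120 h. Viability was read by luminescence relative to untreated wells. CC50 was taken by nonlinear regression from two independent experiments, mean ± SD.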

For series [2], the target named is T1, Solute carrier family 22 member 6 (Homo sapiens, UniProt Q4U2R8).
T1 sequence (Q4U2R8 whole entry): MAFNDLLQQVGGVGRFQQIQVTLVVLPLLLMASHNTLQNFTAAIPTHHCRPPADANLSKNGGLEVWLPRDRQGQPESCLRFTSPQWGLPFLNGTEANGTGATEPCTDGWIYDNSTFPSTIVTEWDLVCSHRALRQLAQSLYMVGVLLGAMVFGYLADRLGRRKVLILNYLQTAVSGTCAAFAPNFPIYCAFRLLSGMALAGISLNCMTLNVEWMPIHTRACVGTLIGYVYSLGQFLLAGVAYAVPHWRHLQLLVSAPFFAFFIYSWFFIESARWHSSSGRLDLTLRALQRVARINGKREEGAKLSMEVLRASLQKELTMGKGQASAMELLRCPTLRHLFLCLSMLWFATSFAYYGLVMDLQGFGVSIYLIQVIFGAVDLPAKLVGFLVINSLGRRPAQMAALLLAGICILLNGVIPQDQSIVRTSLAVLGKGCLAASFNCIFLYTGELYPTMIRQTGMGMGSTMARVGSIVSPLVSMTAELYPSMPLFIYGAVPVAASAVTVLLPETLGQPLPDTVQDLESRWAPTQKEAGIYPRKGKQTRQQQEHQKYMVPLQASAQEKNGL
As to the kind of experiment: Activity of human OAT1 transfected in CHO cells measured per 10^6 cells. The format is cell-based. The procedure, abridged:
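Radiolabelled substrate at various concentrations incubated 20 min at 37°C with CHO cells stably expressing hOAT1 in Waymouth buffer (pH 7.2). Cells washed in ice-cold PBS, lysed in 0.3% Triton X-100, uptake read by scintillation counting. Km and Vmax fitted by Michaelis-Menten. Two independent experiments in duplicate, mean ± SD.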

Series [3] is described as follows: Drug uptake in human kidney cortex at 5 uM by liquid scintillation counting in presence of 500 uM of probenecid. The format is ADME, tissue-based.
For series [4], the system named is OAT1. As to the kind of experiment: Cytotoxicity against CHO cells expressing hOAT1 after 120 hrs by Cell-Titer Glo assay. The series is classed as ADME, cell-based, Cricetulus griseus. To be noted: chinese hamster. The procedure, abridged: as §1
In series [5] the test system is CHO. Description: Cellular uptake in CHO cells expressing hOAT1 at 10 uM by liquid scintillation counting in presence of 500 uM of probenecid relative to control. The series is classed as ADME, cell-based, Cricetulus griseus. To be noted: chinese hamster. The procedure, abridged:
(§2)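 Radiolabeled nucleotide at 10 μM was incubated at 37°C in Waymouth buffer pH 7.2 with transporter-expressing cells (CHO-hOAT1 or BHK-hOAT3) and matching empty-vector control cells, with or without 500 μM probenecid. Uptake was sampled at several time points, with longer times for hOAT3. Washed cells were lysed in Triton X-100 and counted by scintillation. Two independent experiments in duplicate, mean ± SD; two-tailed paired t test.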

A short description of series [6]: Cellular uptake in human HEK293T cells expressing MRP4 efflux transporter at 5 uM by liquid scintillation counting in presence of 30 uM efflux inhibitor MK-571 relative to control. To be noted: hek-293t.
A short description of series [7]: Cellular uptake in BHK21 cells expressing hOAT3 at 10 uM by liquid scintillation counting in presence of 500 uM of probenecid relative to control. To be noted: hamster, bhk-21, 10 µM. The series is classed as ADME, cell-based, Mesocricetus auratus. The procedure, abridged:
as §2

The nature of series [8]: Percent of urinary material present as GS-9148 in dog urine at 3 mg/kg, po.
For series [9], the system named is CHO. Description: Cellular uptake in CHO cells expressing hOAT1 at 10 uM by liquid scintillation counting relative to control. The format is ADME, cell-based, Cricetulus griseus. To be noted: chinese hamster. The procedure, abridged:
as §2

Series [10] can be described thus: AUC (0 to 24 hrs) in dog at 3 mg/kg, po. The series is classed as ADME, organism-based, Canis lupus familiaris. Set-up: time < 24 hr, dose 3 mg/kg, route oral. To be noted: plasma.
A short description of series [11]: Cellular uptake in human HEK293T cells expressing MRP4 efflux transporter assessed as accumulation of GS-9148 metabolite at 5 uM by liquid scintillation counting relative to control. The series is classed as ADME, cell-based. To be noted: hek-293t.
Series [12] in a line: Drug level in dog kidney at 3 mg/kg, po after 24 hrs by liquid scintillation counting. To be noted: in vivo. Further details: dose 3 mg/kg, route oral; call rule not given here. The format is ADME, organism-based, Canis lupus familiaris. The procedure, abridged: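 Three fasted dogs were given 3.0 mg/kg [14C]prodrug (10 μCi/kg) orally in 50 mM citrate pH 2.2. Kidneys were excised at 24 h, rinsed, blotted and weighed, then combusted and counted by scintillation. Values are μg equivalents per gram tissue, mean ± SD of three dogs.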

A short description of series [13]: Cellular uptake in human HEK293T cells expressing MRP4 efflux transporter at 5 uM by liquid scintillation counting relative to control. To be noted: hek-293t.
A short description of series [14]: Cellular uptake in BHK21 cells expressing hOAT3 at 10 uM by liquid scintillation counting relative to control. The format is ADME, cell-based, Mesocricetus auratus. To be noted: hamster, bhk-21, 10 µM. The procedure, abridged:
as §2

A short description of series [15]: Renal clearance in dog urine at 3 mg/kg, po. The format is ADME, organism-based, Canis lupus familiaris. Set-up: dose 3 mg/kg, route oral. To be noted: read-out: CL_renal (converted). The procedure, abridged: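 Fasted dogs were given 3.0 mg/kg [14C]prodrug (10 μCi/kg) in 50 mM citrate pH 2.2 by oral gavage. Urine was collected on dry ice over 0–8 and 8–24 h and counted by scintillation. Parent nucleotide in pooled 0–24 h urine was measured by radio-HPLC on a C18 column with an ammonium formate/acetonitrile gradient. Renal clearance = 24-h urinary amount / 24-h plasma exposure / body weight; three dogs.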

The target of series [16] is T2, OAT1 (SLC22A6) (Homo sapiens, UniProt Q4U2R8).
T2 sequence (Q4U2R8 whole entry): T1 sequence (Q4U2R8 whole entry)
As to the kind of experiment: (§3) Activity of human OAT1 transfected in CHO cells. The series is classed as cell-based. The procedure, abridged: (§4)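 CHO cells stably transfected with human OAT1, with empty-vector CHO cells run in parallel, seeded 48 h ahead. Radiolabeled substrate was given at a range of concentrations for 20 min at 37°C in Waymouth buffer pH 7.2. Cells were washed in ice-cold PBS, lysed in Triton X-100 and counted by scintillation. Km and Vmax came from Michaelis-Menten fitting; two independent experiments in duplicate, mean ± SD.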

Substrate in series [17]: Nc1ncnc2c1ncn2[C@@H]1O[C@H](OCP(=O)(O)O)C=C1F
The series is described as §3. The series is classed as cell-based. The procedure, abridged: as §4

Substrate in series [18]: Nc1ncnc2c1ncn2[C@@H]1O[C@H](OCP(=O)(O)O)C=C1F
As to the kind of experiment: (§5) Activity of human OAT3 transfected in BHK-21 cells. The format is cell-based. The procedure, abridged:
(§6)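 BHK-21 cells stably transfected with human OAT3 (the clone with highest probenecid-sensitive uptake), with empty-vector BHK cells in parallel, seeded on fibronectin 24 h ahead. Radiolabeled substrate was given at a range of concentrations for 120 min at 37°C in Waymouth buffer pH 7.2. Lysates were counted by scintillation. Km and Vmax came from Michaelis-Menten fitting; two independent experiments in duplicate.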

Substrate in series [19]: C[C@H](Cn1cnc2c(N)ncnc21)OCP(=O)(O)O
The series is described as §5. The format is cell-based. The procedure, abridged:
as §6

Substrate in series [20]: Nc1ncnc2c1ncn2CCOCP(=O)(O)O
The description is as §5. The format is cell-based. The procedure, abridged: as §6

Bounds are passed on as bounds.

In the case of `Nc1ncnc2c1ncn2CCOCP(=O)(O)O` [ADEFOVIR], the CC50 at 120 h in series [1] was ≥ 2000 µM. The Vmax in series [2] is on record as 46 pmol/min. For the same molecule, the Drug uptake result in series [3] is listed as “Active”.

In the case of `Nc1ccn(C[C@@H](CO)OCP(=O)(O)O)c(=O)n1.O.O` [CIDOFOVIR], the CC50 at 120 h in series [1] is 520 µM; in series [4], 3 µM. For the same molecule, the Vmax in series [2] is given as 103 pmol/min.

In the case of `Nc1ncnc2c1ncn2[C@@H]1O[C@H](OCP(=O)(O)O)C=C1F` [GS-9148], the Drug uptake result is “Not Active” in series [5]; “Active” in [6]; “Not Active” in series [7]; “Active” in series [9]; “Active” in series [11]; 2.49 µg/g in series [12]. Also, the Drug uptake entry is given as “Not Active” in [13] and “Active” in series [14]. This molecule also came in with a CC50 at 120 h in [4] of 435 µM. In series [8], this molecule came in with a percent of urinary material as GS-9148 of 84%. In addition, the AUC(0-t) at 24 h in series [10] turned out to be 4.9 µM·h. Besides, in series [15], the CL renal was 7.83 mL/min/kg.

With `C[C@H](Cn1cnc2c(N)ncnc21)OCP(=O)(O)O` [TENOFOVIR ANHYDROUS], the Vmax in series [2] is reported as 110 pmol/min. In addition, the Km in [16] turned out to be 33.8 µM.

B1: Solute carrier family 22 member 6 (Homo sapiens) (protein)
chain: T1 sequence (Q4U2R8 whole entry)
With B1, in series [17], the Km came to 259 µM and the Vmax came out at 7.8e-06 µmol/min.

B2: Organic anion transporter 3 (Homo sapiens) (protein)
chain: MTFSEILDRVGSMGHFQFLHVAILGLPILNMANHNLLQIFTAATPVHHCRPPHNASTGPWVLPMGPNGKPERCLRFVHPPNASLPNDTQRAMEPCLDGWVYNSTKDSIVTEWDLVCNSNKLKEMAQSIFMAGILIGGLVLGDLSDRFGRRPILTCSYLLLAASGSGAAFSPTFPIYMVFRFLCGFGISGITLSTVILNVEWVPTRMRAIMSTALGYCYTFGQFILPGLAYAIPQWRWLQLTVSIPFFVFFLSSWWTPESIRWLVLSGKSSKALKILRRVAVFNGKKEEGERLSLEELKLNLQKEISLAKAKYTASDLFRIPMLRRMTFCLSLAWFATGFAYYSLAMGVEEFGVNLYILQIIFGGVDVPAKFITILSLSYLGRHTTQAAALLLAGGAILALTFVPLDLQTVRTVLAVFGKGCLSSSFSCLFLYTSELYPTVIRQTGMGVSNLWTRVGSMVSPLVKITGEVQPFIPNIIYGITALLGGSAALFLPETLNQPLPETIEDLENWSLRAKKPKQEPEVEKASQRIPLQPHGPGLGSS
B2: the Km amounted to 1220 µM in series [18], 770 µM in series [19] and 1220 µM in series [20]. In addition, the Vmax in series [18] was determined as 1.95e-05 µmol/min; in [19], 2.87e-05 µmol/min; in series [20], 0.000131 µmol/min.

By CC50 is commonly meant the concentration giving 50% cytotoxicity. High values mean lower toxicity to the cells, low ones greater toxicity to the cells. Usually Vmax stands for the rate approached at saturating substrate. In general, AUC(0-t) refers to exposure summed from dosing to a finite time, without extrapolation to infinity. A lower AUC(0-t) goes with less exposure. A word on the Km: it is the concentration of substrate that gives half-maximal velocity.
